Compound activity (PubChem)
The list is not random: actives were taken first. Their share in the collection is about 4%.
Cl transport mod: KCC2 (human) Cl- transport modulation; Q9H2X9; B-score of Tl+ flux slope (higher = more flux/activation; lower = inhibition) at 10 µM; KCC2 cells, thallium flux FluoZin-2 fluorescence; 2.2% of 190,000 active;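 active means thallium flux slope and its plate-corrected score both differing from the plate sample mean at a set confidence after two filtering rounds, in either direction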;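 further: slope of fluorescence scaled to starting intensity during 10 to 20 s after thallium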
WT yeast gro inh: growth inhibition of WT yeast, mitochondrial fusion screen; inhibition, % at 10 µM; mitochondrial fusion phenotypic screen, WT strain; 2.1% of 190,000 active; AID 1362; in the data active means inhibition above about 58%; tested in S. cerevisiae
Pf gamet viab: P. falciparum stage V gametocyte viability inhibition. P. falciparum stage V gametocytes, ATP luminescence, 24 h. inhibition, % at 10.9 µM. AID 743093. 0.065% of 150,000 active;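 active means inhibition above the mean plus 3 SD of compounds within the control limits, set per campaign, cut at about 38% in these data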
b-catenin transl: beta-catenin nuclear translocation modulation. HeLa beta-catenin nuclear translocation, immunofluorescence imaging. nuclear translocation activity, % at 5 µM. 0.3% of 190,000 active. AID 1665;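 active means nuclear translocation activity above 50% at 5 µM, with a well cell count of 50 or more; inconclusive means wells under 50 cells across six images, flagged as toxic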;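 further: per-cell ratio of nuclear to cytoplasmic median beta-catenin stain intensity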
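Signal – beta-catenin immunofluorescence imaging with DAPI · Test system – human HeLa cell line · Dosing – 5 µM primary single dose, 0.1% DMSO, 0.02–20 µM confirmation series · Measure – % activation, nuclear-to-cytoplasmic median beta-catenin signal ratio per cell · Incubation – 24 h compound exposure at 37°C, 5% CO2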
MT stabilizer: stabilizes microtubules in HeLa cells; % tubulin-high responders, % at 10 µM; AID 2205; 0.83% of 200,000 active; HeLa tubulin immunostaining HCS, 24 h; share of cells brighter than vehicle mean+2SD;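 active means plate Z-score above 3 for both tubulin-high and condensed-nucleus cell shares, with cell loss under 80%, at 10 µM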;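 further: anti alpha tubulin signal scored within the nucleus-defined area of each cell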
KCC2 secondary: KCC2 (human) modulation, secondary assay | shares compounds with Cl transport mod | HEK293-KCC2, thallium flux, FluoZin2 fluorescence; active compounds read high | normalised thallium flux (F/F0 slope) at 10 µM | 15% of 3,700 active;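 active means thallium flux slope above the same plate's solvent-only control mean plus 3 SD; inconclusive means the two replicate wells disagree; inactive means no significant difference from solvent-only control wells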
KCC2 bumet counter: bumetanide-insensitive thallium flux in KCC2 cells with ouabain, counter-screen | shares compounds with Cl transport mod | HEK293-KCC2 + bumetanide/ouabain, thallium flux FluoZin2; active compounds read high | normalized thallium flux at 10 µM | 49% of 3,700 active;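 active means thallium entry rate above the same plate's blocked-transporter control wells by more than 3 SD; inconclusive means the two repeat wells disagree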;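 further: raw slope of fluorescence over initial fluorescence between 10 and 20 s after thallium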
KCC2 secondary2: confirmation of human KCC2 transport modulators. shares compounds with Cl transport mod. HEK293-KCC2, thallium flux FluoZin2 fluorescence; actives lie on both sides; F/F0 rise rate, 10–20 s post-thallium. normalized thallium flux at 10 µM. 23% of 3,700 active;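 active means thallium flux slope more than 3 SD above or below the plate's solvent-only control mean, mostly below; inconclusive means the two repeat wells disagreed; inactive means no significant shift from solvent-only controls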
HEK293 Tl flux: acts in parental HEK cells, KCC2 counter-screen; shares compounds with Cl transport mod; HEK293 parental cells, thallium flux FluoZin2, ouabain; baseline-ratio fluorescence slope, 10–20 s after thallium; thallium flux rate (normalised fluorescence) at 10 µM; 46% of 3,700 active;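 active means thallium flux rate significantly above the same plate's solvent-only control wells, beyond their mean plus 3 SD; inconclusive means the two replicate wells gave conflicting results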
KCC2 ouabain: modulates human KCC2 on retest with ouabain. AID 1717. 48% of 3,700 active. raw Tl+ flux slope (below DMSO = inhibition, above = activation) at 10 µM. shares compounds with Cl transport mod. HEK293-KCC2, thallium flux FluoZin2 fluorescence; bidirectional: low = inhibitor, high = activator;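 active means thallium flux slope beyond 3 SD from same-plate DMSO control mean in most replicates, usually higher, sometimes lower; inconclusive means repeat tests gave conflicting results; inactive means no significant difference from controls in most replicates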;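 further: slope of initial-normalized fluorescence between seconds 10 and 20 after thallium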
HEK counter2: acts in parental HEK cells, second KCC2 counter-screen | AID 1718 | thallium flux slope at 10 µM | shares compounds with Cl transport mod | 33% of 3,700 active | HEK293 parental, thallium flux FluoZin-2 fluorescence slope;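 active means thallium flux slope above the same plate's solvent-control mean plus 3 SD in both duplicate wells; inconclusive means duplicate wells that disagreed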;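 further: run without ouabain in cells lacking the KCC2 cotransporter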
Large screens that a line does not name were inactive (follow-up assays come after a bar, where shown).

O=S(=O)(Nc1ccc(N2CCCCC2)cc1)c1cccs1	none (no result: Pf gamet viab)
Cc1ccc(OCC(=O)NC(=S)Nc2ccc(Br)c(C)n2)cc1	none (no result: Cl transport mod, Pf gamet viab)
CSc1ncc(Cl)c(C(=O)Nc2nnc(SC/C=C/c3ccccc3)s2)n1	Cl transport mod 28 (no result: Pf gamet viab) | KCC2 secondary inactive | KCC2 bumet counter 0.0818 | KCC2 secondary2 0.0542 | HEK293 Tl flux 0.0638 | KCC2 ouabain 0.0657 | HEK counter2 0.0411
O=C(CCn1c(=O)[nH]c2ccsc2c1=O)N(CCc1ccccc1)Cc1ccccc1	none (no result: Cl transport mod, Pf gamet viab, b-catenin transl) | KCC2 secondary inactive | KCC2 bumet counter inactive | KCC2 secondary2 inactive | HEK293 Tl flux inactive | KCC2 ouabain inconclusive | HEK counter2 inactive
O=C(Nc1nc(-c2nc3ccccc3s2)cs1)C1COc2ccccc2O1 (stereo not given)	Cl transport mod 2.5 (no result: Pf gamet viab) | KCC2 secondary inactive | KCC2 bumet counter 0.0083 | KCC2 secondary2 inactive | HEK293 Tl flux inconclusive | KCC2 ouabain inactive | HEK counter2 0.011
c1ccc(Nc2nc(N3CCCC3)nc(N3CCCC3)n2)cc1	none (no result: Pf gamet viab, b-catenin transl)
O=C(c1ccco1)N(CCC(c1ccccc1)c1ccco1)Cc1ccc(F)cc1 (stereo not given)	none (no result: Cl transport mod, Pf gamet viab)
O=C(Cc1ccc(Cl)cc1)NNC(=S)NC(=O)c1cccs1	Cl transport mod 29 (no result: WT yeast gro inh, MT stabilizer) | KCC2 secondary inactive | KCC2 bumet counter 0.045 | KCC2 secondary2 0.037 | HEK293 Tl flux 0.034 | KCC2 ouabain 0.037 | HEK counter2 0.027
FC(F)(F)c1cccc(NCc2n[nH]c(=S)n2C2CCCCC2)c1	Cl transport mod 5.9 | KCC2 secondary inactive | KCC2 bumet counter 0.019 | KCC2 secondary2 inactive | HEK293 Tl flux inconclusive | KCC2 ouabain inconclusive | HEK counter2 inactive
Cc1nnc(SC(C)C(=O)NC2CCCc3ccccc32)n1-c1ccccc1 (stereo not given)	none
CCn1ccnc1CN(C)C(=O)CCc1nnc(CCC2CCCCC2)o1	none
COc1ccccc1NC(=S)NC(=O)c1c(-c2ccccc2Cl)noc1C	Cl transport mod 3.7, WT yeast gro inh 70 | KCC2 secondary inactive | KCC2 bumet counter 0.028 | KCC2 secondary2 inactive | HEK293 Tl flux inconclusive | KCC2 ouabain 0.03 | HEK counter2 inconclusive
CCN1C(=O)[C@H]2[C@@H](c3ccc(-c4ccc(C(C)=O)cc4)cc3)N[C@@](Cc3ccccc3)(C(=O)OC)[C@H]2C1=O	none (no result: Cl transport mod, WT yeast gro inh, b-catenin transl, MT stabilizer)
COc1cccc(-c2nnc(NC(=O)c3cccc(F)c3)o2)c1	Cl transport mod 33.1 (no result: Pf gamet viab, MT stabilizer) | KCC2 secondary inconclusive | KCC2 bumet counter 0.103 | KCC2 secondary2 0.0883 | HEK293 Tl flux 0.0854 | KCC2 ouabain 0.0921 | HEK counter2 0.0834
CCOC(=O)Nc1ccc2c(c1)N(C(=O)CNC)c1ccccc1CC2	none (no result: Cl transport mod, WT yeast gro inh, b-catenin transl, MT stabilizer)
Cc1cccc(CN2CCc3c(OCC(=O)N4CCCc5ccccc54)cccc3C2=O)c1	none
O=C(N/N=C/c1ccccc1OCc1ccccc1)c1cccs1	none (no result: Pf gamet viab, b-catenin transl)
O=C(O)CCCNS(=O)(=O)/C=C/c1ccccc1	none
Cc1c(/C=N/NC(=O)c2ccc(O)cc2)c2ccccn2c1C(=O)c1ccc(F)cc1	none (no result: Pf gamet viab)
O=C(CCCn1c(=O)oc2ccccc21)N1CCc2ccccc2C1	none (no result: Cl transport mod, Pf gamet viab) | KCC2 secondary inactive | KCC2 bumet counter inactive | KCC2 secondary2 inactive | HEK293 Tl flux inactive | KCC2 ouabain 0.0181 | HEK counter2 inactive
O=[N+]([O-])c1cc(S(=O)(=O)N2CCCC2)ccc1N/N=C1/CCCc2ccccc21	Cl transport mod -4 | KCC2 secondary inactive | KCC2 bumet counter inactive | KCC2 secondary2 inactive | HEK293 Tl flux inactive | KCC2 ouabain inactive | HEK counter2 inconclusive
O=C(NCc1ccc2c(c1)OCO2)c1ccc(COc2cccc(Cl)c2)o1	Cl transport mod -6.92, WT yeast gro inh 69.2 (no result: b-catenin transl) | KCC2 secondary inactive | KCC2 bumet counter inactive | KCC2 secondary2 inactive | HEK293 Tl flux inactive | KCC2 ouabain inconclusive | HEK counter2 inactive
CCOC(=O)c1cccc(NC(=O)C2CCN(S(=O)(=O)c3cccs3)CC2)c1	none (no result: Cl transport mod, Pf gamet viab)
C/C(CC1CC(C)(C)OC1=O)=N\NC(N)=S (stereo not given)	none (no result: WT yeast gro inh, MT stabilizer)
CN(CCC#N)CC(=O)Nc1ccc(S(N)(=O)=O)cc1	none
O=C(CCC1CCCCC1)Nc1ccccc1C(=O)N1CCOCC1	none
COc1ccc2nc(NNC(=O)C3COc4ccccc4O3)sc2c1 (stereo not given)	Cl transport mod 5.1 (no result: Pf gamet viab) | KCC2 secondary inactive | KCC2 bumet counter 0.02 | KCC2 secondary2 inactive | HEK293 Tl flux 0.011 | KCC2 ouabain inconclusive | HEK counter2 inactive
OC(CN1CC=C(/C=C/c2ccc(Br)cc2)CC1)c1ccccc1 (stereo not given)	none (no result: Cl transport mod, WT yeast gro inh, b-catenin transl, MT stabilizer)
COC(=O)C1=C(C)N(C2CCCCC2)C(=O)C1	Cl transport mod 6.2 (no result: Pf gamet viab) | KCC2 secondary inactive | KCC2 bumet counter inactive | KCC2 secondary2 inactive | HEK293 Tl flux inactive | KCC2 ouabain inactive | HEK counter2 inactive
CCCN(CCC)S(=O)(=O)c1ccc(C(=O)Nc2nnc(-c3cc(OC)cc(OC)c3)o2)cc1	Cl transport mod 10.4 (no result: Pf gamet viab, b-catenin transl) | KCC2 secondary inactive | KCC2 bumet counter 0.0205 | KCC2 secondary2 inactive | HEK293 Tl flux inconclusive | KCC2 ouabain 0.0287 | HEK counter2 inactive
CCC(=O)C1CCCN(C(=O)c2ccc(OC3CCN(C(=O)c4cccnc4)CC3)cc2)C1 (stereo not given)	none
CCOC(=O)c1c(-c2ccccc2)csc1NC(=O)CSc1nnnn1C	Cl transport mod -4.7 | KCC2 secondary inactive | KCC2 bumet counter inactive | KCC2 secondary2 inactive | HEK293 Tl flux inactive | KCC2 ouabain inconclusive | HEK counter2 inconclusive
[O-][n+]1cccc2c(Br)cc(Br)c(O)c21	Cl transport mod 29 | KCC2 secondary inactive | KCC2 bumet counter 0.073 | KCC2 secondary2 0.047 | HEK293 Tl flux 0.047 | KCC2 ouabain 0.064 | HEK counter2 0.034
